# STAT1 inh: reduces IFN-gamma driven STAT1 reporter signal; NIH 3T3 STAT1-luciferase reporter, luminescence; inhibition, % at 5.5 µM; 200,000 tested, 0.35% active; AID 920;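 active = inhibition above a set limit, the mean inhibition across all tested compounds plus 3 SD, cut at about 34% in these data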;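 note: 0% = IFN-gamma with DMSO and 100% = IFN-gamma with 300 µM nifuroxazide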
# STAT1 activator: STAT1 signaling activation | NIH 3T3 STAT1-luciferase reporter, IFN-gamma, luminescence; 100% = IFN-gamma alone, no compound | activation (% of control), % at 5.5 µM | 200,000 tested, 2.6% active | AID 932;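 active = activation above the screen-wide mean activation plus 3 SD, cut at about 130% in these data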;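 note: raw ratio to IFN-gamma control signal so 100% means no change and 0% no light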
# STAT3 act: STAT3 signaling activation. U3A cells, IL-6 STAT3-luciferase reporter, luminescence; 100% = signal with IL-6 EC80 alone. activation (% of control), % at 5.6 µM. 190,000 tested, 0.91% active. AID 871;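 active = activation above the screen-wide mean of compound activation plus 3 SD, cut at about 130% in these data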;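 note: 0% = background luminescence of wells with medium and substrate only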
#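 System – human U3A cells carrying STAT3-luciferase construct · Probe or stimulus – Interleukin-6, 33 ng/mL · Schedule – compound 1 h, then IL-6 6 h at 37 °C · Signal – luminescence from STAT3-driven luciferase reporter · Evaluation – percent of IL-6-only median luminescence · Benchmarks – IL-6-only high control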
# STAT3 inh: STAT3 signaling inhibition; U3A cells, IL-6 STAT3-luciferase reporter, luminescence; host cell line lacks STAT1; inhibition, % at 5.5 µM; AID 862; 190,000 tested, 0.89% active;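 active = inhibition above the mean inhibition across all screened compounds plus 3 SD, cut at about 44% in these data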;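 note: 0% = DMSO only wells and 100% = 100 µM nifuroxazide control wells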
# APP 5'UTR act: APP 5'UTR luciferase reporter activation | SH-SY5Y APP 5'UTR luciferase reporter, luminescence; zero percent = DMSO vehicle wells | activation, % at 2 µM | 190,000 tested, 1% active;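 active = activation above a set limit, based on mean plus 3 SD of controls, cut at about 140% in these data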
# NF-kB expr up: raises NF-kB expression in human neuronal cells | NF-kB reporter expression; stronger effect = higher value | fold change at 12.5 µM | 190,000 tested, 1.6% active | AID 1239; in the data active = fold change above about 3.3
# * marks the source's active call; other numbers are inactive results; · = no result shown. Compounds with a hit are over-represented: about 5.1% of the library has one in this group of screens.
SMILES,STAT1 inh,STAT1 activator,STAT3 act,STAT3 inh,APP 5'UTR act,NF-kB expr up
O=C(Cc1cccs1)Nc1nc2ccccc2s1,-29,126,96,9,60,4.2*
O=[N+]([O-])c1ccc(Cc2nnc(-c3ccccc3Cl)o2)cc1,3,97,81,31,166*,3.6*
COc1ccc(OC(=O)c2cccc([N+](=O)[O-])c2)c(C(=O)/C=C/c2cccs2)c1,-2,102,97,10,-11,3.4*
Cc1nc(SCc2ccc(Cl)cc2)ncc1C(=O)O,8,92,113,-14,12,6.4*
Cc1cccc(C(=O)Nc2sc3c(c2C#N)CCCCC3)c1,-30,128,82,24,178*,3.6*
CCN(c1ccc(NC(=O)COC(=O)CCC(=O)c2ccc(F)cc2)cc1)C(C)C,1,99,101,5,1,1
CC(=O)c1c(C)[nH]c(C(=O)Nc2nc(C)cs2)c1C,70*,34,30,85*,116,1.1
CCOC(=O)c1cc(C(=O)n2cc(Cl)cn2)nn1C,11,90,93,8,-11,1.2
Cc1ccc(C(=O)Oc2oc(-c3ccccc3)nc2C=Nc2ccc(N(C)C)cc2)cc1,-55,149*,93,9,146*,1.1
CN1/C(=C\C=O)C(C)(C)c2ccccc21,14,87,98,7,-10,0.97
Nc1ccc(Sc2cnn(-c3ccccc3)c(=O)c2Cl)cc1,4,97,113,-8,-3,1.1
CCN(CC)C(=O)CSc1nc(-c2ccccc2)ccc1C#N,-38,132*,94,12,19,1.2
O=C(NCc1ccccc1)c1cccc(COc2ccc(Cl)cc2)c1,-26,124,101,5,77,2
COC(=O)c1cc(NC(=O)C2CCCN(S(=O)(=O)c3c(C)n[nH]c3C)C2)cc(C(=O)OC)c1 (stereo unspecified),5,94,101,8,10,1.4
N/C(=N\OC(=O)c1ccc(Cl)cc1)c1cccnc1,-38,127,87,16,45,2.5
Clc1ccc2nc(N3CCN(c4ccccc4)CC3)sc2c1,-40,137*,98,5,27,3.5*
Cc1sc2nc3ccc(N4CCCCC4)nn3c(=O)c2c1C,-26,124,87,20,34,1.2
Cc1[nH]n(-c2ccccc2)c(=O)c1/C=N/NC(=O)C(C)C,-5,105,96,6,2,0.76
CCC1CCCCN1CCNC(=O)CCS(=O)(=O)c1ccc(Br)cc1 (stereo unspecified),-7,107,114,-15,6,0.92
O=C1NC(=O)/C(=C\c2ccc(Oc3cnccn3)cc2)S1,-43,140*,129,-35,33,2.2
S=c1[nH]nc(-c2cc(-c3ccco3)[nH]n2)n1-c1ccccc1,1,100,96,9,-9,1.1
CNC(=S)N/N=C/c1ccc(OCC(=O)Nc2c(C)cc(C)cc2C)c(OC)c1,0,100,126,-38,9,0.43
Cc1ccc2c(c1)sc(=NC(=O)c1cccs1)n2C,81*,24,32,88*,220*,2.2
CCOC(=O)Nc1ccc(=O)n(Cc2c(Cl)cccc2Cl)c1,1,99,107,2,-2,1.1
Cc1ccc2nc(SC(C)C(=O)N3CCOCC3)[nH]c2c1 (stereo unspecified),-52,146*,115,-12,56,2.2
SMILES,STAT1 inh,STAT1 activator,STAT3 act,STAT3 inh,APP 5'UTR act,NF-kB expr up
CC(C)(C)NC(=O)C[n+]1ccc(C(N)=O)cc1,7,92,102,0,6,6.2*
Cn1c(CNc2nc3ccccc3n2C)nc2ccccc21,-13,114,100,4,30,1.8
Cc1csc(NC(=O)c2cn3ccccc3n2)n1,65*,39,23,96*,68,0.97
CC(C)c1ccc(-c2nnn(CCC(=O)O)n2)cc1,48*,57,39,78*,-82,0.39
CC(C)Cc1ccc(/C=C/C(=O)N2CCOCC2)cc1,-49,146*,111,-7,101,3.8*
Cc1cc([N+](=O)[O-])ccc1NC(=O)CSc1nccc(=O)[nH]1,0,100,93,16,-11,0.93
O=C(Nc1ccc2c(c1)OCCO2)c1ccc(CN2CCOCC2)cc1,-21,119,102,3,30,1.9

# From PubChem BioAssay
